Data from ChEMBL document CHEMBL4665669, “Novel tertiary sulfonamide derivatives containing benzimidazole moiety as potent anti-gastric cancer agents: Design, synthesis and SAR studies” (Eur J Med Chem, 2019).
The source made the active and inactive calls.

What was measured:
MGC-803 [1] = experiment: Anticancer activity against human MGC-803 cells assessed as inhibition of cell proliferation after 48 hrs by MTT assay; type: functional, cell-based
In short: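 MTT assay with 48 h compound exposure. MTT solution was then added and incubated 4 h at 37 °C, the supernatant discarded and formazan dissolved in DMSO, with absorbance read at 490 nm. IC50 values were calculated from three independent experiments, reported as mean SD.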

GES1 = experiment: Cytotoxicity against human GES1 cells assessed as inhibition of cell proliferation after 48 hrs by MTT assay; type: cell-based; conditions: GES1, 48 h
In short: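 Normal gastric epithelial GES-1 cells were exposed to compound for 48 h. MTT was then added for 4 h at 37 °C. Formazan was dissolved in DMSO after the supernatant was removed, and absorbance was read at 490 nm. IC50 was computed from three independent experiments, given as mean SD.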

HGC-27 [2] = experiment: Cell cycle arrest in human HGC-27 cells assessed as accumulation at G2/M phase at 0.5 to 1.5 umol/L after 48 hrs by RNase/propidium iodide staining based flow cytometry; type: functional; conditions: dose micromol/L 0.5-1.5, time 48.0 hrs
In short: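 MGC-803, SGC-7901 and HGC-27 cells were seeded in 6-well plates and treated 48 h with compound or DMSO. Cells were then harvested and fixed in 70% cold ethanol at 4 °C for 8 h, and cell-cycle phase distribution was quantified by flow cytometry.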

SGC-7901 [3] = experiment: Cell cycle arrest at G2 phase in human SGC-7901 cells assessed as downregulation of Cyclin B level at 0.5 to 1.5 umol/L after 48 hrs by Western blot analysis; type: functional, cell-based; conditions: dose micromol/L 0.5-1.5, time 48.0 hrs
In short: (§1)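 Western blot. Cells were treated with compound concentrations or DMSO for 48 h, then lysed, and lysates were denatured, run on SDS-PAGE and transferred to nitrocellulose. After blocking in 5% skimmed milk, membranes were incubated with primary antibodies at 4 °C for 8 h, then secondary antibodies, with ECL detection.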

SGC-7901 [4] = experiment: Inhibition of Ras/Raf/MEK/ERK signalling pathway in human SGC-7901 cells assessed as decrease in c-Raf phosphorylation after 48 hrs by Western blot analysis; type: cell-based; conditions: dose micromol/L 0.5-1.5, time 48.0 hrs
In short: (§2)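 Cells treated with graded concentrations or DMSO for 48 h, then harvested and lysed. Lysates denatured, resolved by SDS-PAGE and transferred to nitrocellulose. Membranes blocked with 5% skimmed milk and probed with primary antibodies at 4 °C for 8 h, then with secondary antibodies. Bands detected by ECL.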

MGC-803 [5] = experiment: Inhibition of Ras/Raf/MEK/ERK signalling pathway in human MGC-803 cells assessed as decrease in MEK1 phosphorylation after 48 hrs by Western blot analysis; type: cell-based; conditions: dose micromol/L 0.5-1.5, time 48.0 hrs; in short: as §2
SGC-7901 [6] = experiment: Inhibition of Ras/Raf/MEK/ERK signalling pathway in human SGC-7901 cells assessed as decrease in MEK1 phosphorylation after 48 hrs by Western blot analysis; type: cell-based; conditions: dose micromol/L 0.5-1.5, time 48.0 hrs; in short: as §2
MGC-803 [7] = experiment: Inhibition of Ras/Raf/MEK/ERK signalling pathway in human MGC-803 cells assessed as decrease in ERK1/2 phosphorylation after 48 hrs by Western blot analysis; type: cell-based; conditions: dose micromol/L 0.5-1.5, time 48.0 hrs; in short: as §2
SGC-7901 [8] = experiment: Inhibition of Ras/Raf/MEK/ERK signalling pathway in human SGC-7901 cells assessed as decrease in ERK1/2 phosphorylation after 48 hrs by Western blot analysis; type: cell-based; conditions: dose micromol/L 0.5-1.5, time 48.0 hrs; in short: as §2
MGC-803 [9] = experiment: Inhibition of Ras/Raf/MEK/ERK signalling pathway in human MGC-803 cells assessed as downregulation of FoxO3a expression at 0.5 to 1.5 umol/L after 48 hrs by Western blot analysis; type: cell-based; conditions: dose micromol/L 0.5-1.5, time 48.0 hrs; in short: as §2
HGC-27 [10] = experiment: Inhibition of Ras/Raf/MEK/ERK signalling pathway in human HGC-27 cells assessed as downregulation of c-Myc expression at 0.5 to 1.5 umol/L after 48 hrs by Western blot analysis; type: cell-based; conditions: dose micromol/L 0.5-1.5, time 48.0 hrs; in short: as §2
HGC-27 [11] = experiment: Inhibition of Akt/mTOR signalling pathway in human HGC-27 cells assessed as decrease in mTOR phosphorylation at Ser2448 residue at 0.5 to 1.5 umol/L after 48 hrs by Western blot analysis; type: cell-based; conditions: dose micromol/L 0.5-1.5, time 48.0 hrs; in short: as §2
SGC-7901 [12] = experiment: Inhibition of Akt/mTOR signalling pathway in human SGC-7901 cells assessed as decrease in mTOR phosphorylation at Ser2448 residue at 0.5 to 1.5 umol/L after 48 hrs by Western blot analysis; type: cell-based; conditions: dose micromol/L 0.5-1.5, time 48.0 hrs; in short: as §2
MGC-803 [13] = experiment: Induction of apoptosis in human MGC-803 cells assessed as increase in nucleus concentration at 0.5 to 1.5 umol/L after 48 hrs by imaging analysis; type: functional, cell-based; conditions: dose micromol/L 0.5-1.5, time 48.0 hrs
HGC-27 [14] = experiment: Induction of apoptosis in human HGC-27 cells assessed as increase in nucleus concentration at 0.5 to 1.5 umol/L after 48 hrs by imaging analysis; type: functional, cell-based; conditions: dose micromol/L 0.5-1.5, time 48.0 hrs
SGC-7901 [15] = experiment: Induction of apoptosis in human SGC-7901 cells assessed as increase in nucleus concentration at 0.5 to 1.5 umol/L after 48 hrs by imaging analysis; type: functional, cell-based; conditions: dose micromol/L 0.5-1.5, time 48.0 hrs
MGC-803 [16] = experiment: Induction of apoptosis in human MGC-803 cells assessed as induction of DNA fragmentation at 0.5 to 1.5 umol/L after 48 hrs by imaging analysis; type: functional, cell-based; conditions: dose micromol/L 0.5-1.5, time 48.0 hrs
HGC-27 [17] = experiment: Induction of apoptosis in human HGC-27 cells induction of DNA fragmentation at 0.5 to 1.5 umol/L after 48 hrs by imaging analysis; type: functional, cell-based; conditions: dose micromol/L 0.5-1.5, time 48.0 hrs
SGC-7901 [18] = experiment: Induction of apoptosis in human SGC-7901 cells induction of DNA fragmentation at 0.5 to 1.5 umol/L after 48 hrs by imaging analysis; type: functional, cell-based; conditions: dose micromol/L 0.5-1.5, time 48.0 hrs
MGC-803 [19] = experiment: Induction of apoptosis in human MGC-803 cells assessed as downregulation of Bcl-2 level at 0.5 to 1.5 umol/L after 48 hrs Western blot analysis; type: functional, cell-based; conditions: dose micromol/L 0.5-1.5, time 48.0 hrs; in short: as §1
HGC-27 [20] = experiment: Induction of apoptosis in human HGC-27 cells assessed as upregulation of NOXA level at 0.5 to 1.5 umol/L after 48 hrs Western blot analysis; type: functional, cell-based; conditions: dose micromol/L 0.5-1.5, time 48.0 hrs; in short: as §1
HGC-27 [21] = experiment: Induction of apoptosis in human HGC-27 cells assessed as downregulation of Bcl-2 level at 0.5 to 1.5 umol/L after 48 hrs Western blot analysis; type: functional, cell-based; conditions: dose micromol/L 0.5-1.5, time 48.0 hrs; in short: as §1
HGC-27 [22] = experiment: Induction of apoptosis in human HGC-27 cells assessed as downregulation of XIAP level at 0.5 to 1.5 umol/L after 48 hrs Western blot analysis; type: functional, cell-based; conditions: dose micromol/L 0.5-1.5, time 48.0 hrs; in short: as §1
SGC-7901 [23] = experiment: Induction of apoptosis in human SGC-7901 cells assessed as upregulation of NOXA level at 0.5 to 1.5 umol/L after 48 hrs Western blot analysis; type: functional, cell-based; conditions: dose micromol/L 0.5-1.5, time 48.0 hrs; in short: as §1
SGC-7901 [24] = experiment: Induction of apoptosis in human SGC-7901 cells assessed as downregulation of c-IAP1 level at 0.5 to 1.5 umol/L after 48 hrs Western blot analysis; type: functional, cell-based; conditions: dose micromol/L 0.5-1.5, time 48.0 hrs; in short: as §1
SGC-7901 [25] = experiment: Cell cycle arrest at G2 phase in human SGC-7901 cells assessed as downregulation of CDK1 level at 0.5 to 1.5 umol/L after 48 hrs by Western blot analysis; type: functional, cell-based; conditions: dose micromol/L 0.5-1.5, time 48.0 hrs; in short: as §1
HGC-27 [26] = experiment: Anticancer activity against human HGC-27 cells assessed as cell growth at 0.5 to 1.5 umol/L after 48 hrs by MTT assay relative to control; type: functional; conditions: dose micromol/L 0.5-1.5
SGC-7901 [27] = experiment: Anticancer activity against human SGC-7901 cells assessed as cell growth at 0.5 to 1.5 umol/L after 48 hrs by MTT assay relative to control; type: functional; conditions: dose micromol/L 0.5-1.5
MGC-803 [28] = experiment: Inhibition of Ras/Raf/MEK/ERK signalling pathway in human MGC-803 cells assessed as effect on RAS level at 0.5 to 1.5 umol/L after 48 hrs by Western blot analysis; type: cell-based; conditions: dose micromol/L 0.5-1.5, time 48.0 hrs; in short: as §2

COc1cc(N(Cc2nc3ccccc3[nH]2)S(=O)(=O)c2ccc(C)cc2)cc(OC)c1OC
1.02 µM: IC50 (MGC-803 [1]; MGC-803, 48 h)
inactive: inhibition (MGC-803 [28])
active: Activity (MGC-803 [1]) Dose-dependent effect | Activity (HGC-27 [2]) | Activity (SGC-7901 [3]) | inhibition (SGC-7901 [4]) Dose-dependent effect | inhibition (MGC-803 [5]) Dose-dependent effect | inhibition (SGC-7901 [6]) Dose-dependent effect | inhibition (MGC-803 [7]) Dose-dependent effect | inhibition (SGC-7901 [8]) Dose-dependent effect | inhibition (MGC-803 [9]) | inhibition (HGC-27 [10]) | inhibition (HGC-27 [11]) | inhibition (SGC-7901 [12]) | Activity (MGC-803 [13]) | Activity (HGC-27 [14]) | Activity (SGC-7901 [15]) | Activity (MGC-803 [16]) | Activity (HGC-27 [17]) | Activity (SGC-7901 [18]) | Activity (MGC-803 [19]) | Activity (HGC-27 [20]) | Activity (HGC-27 [21]) | Activity (HGC-27 [22]) | Activity (SGC-7901 [23]) | Activity (SGC-7901 [24]) | Activity (SGC-7901 [25])
15.2 µM: IC50 (GES1)
<2: fold change (FC) (HGC-27 [26]) | fold change (FC) (SGC-7901 [27])
